Measured values from ChEMBL document CHEMBL3779881, “Property Focused Structure-Based Optimization of Small Molecule Inhibitors of the Protein-Protein Interaction between Menin and Mixed Lineage Leukemia (MLL)” (J Med Chem, 2016).
Calls of active or inactive are those of the source. No cut-off for these calls is given here.

Experiments:
[1] = Efflux ratio of apparent permeability from […] side in human Caco2 cells at 10 uM after 2 hrs by LC-MS/MS analysis; type: ADME, cell-based; conditions: caco-2, 2 h
[2] = target: Menin/Histone-lysine N-methyltransferase MLL (Homo sapiens, UniProt O00255); assay: Inhibition of menin-MLL interaction (unknown origin) after 1 hr by fluorescence polarization assay; type: protein assay
[3] = Growth inhibition of MLL-AF9 transformed mouse bone marrow cells after 7 days by MTT assay; type: functional; conditions: Bone marrow cell, 168 h
[4] = Growth inhibition of Hoxa9/Meis1 transformed mouse bone marrow cells after 7 days by MTT assay; type: functional; conditions: Bone marrow cell, 168 h
[5] = tested on: Bone marrow cell; assay: Selectivity index, ratio of GI50 for Hoxa9/Meis1 transformed mouse bone marrow cells to GI50 for MLL-AF9 transformed mouse bone marrow cells; type: functional
[6] = Half life in CD-1 mouse liver microsomes at 1 uM after 3 to 60 mins by LC-MS/MS analysis; type: ADME
[7] = tested on: MV4-11; assay: Growth inhibition of human MV4-11 after 7 days by MTT assay; type: functional; conditions: MV4-11, 168 h
Method in brief: (§1)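 Cells in RPMI-1640/10% FBS/pen-strep/NEAA, seeded at 1×10^5/mL (MOLM-13, MV4;11) or 2×10^5/mL (HL-60), treated with compound or 0.25% DMSO for 7 days at 37 °C. Medium changed on day 4 with cell density reset and compound resupplied. MTT absorbance read at 570 nm; 2–3 experiments in quadruplicate, mean ± SD.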

[8] = tested on: MOLM-13; assay: Growth inhibition of human MOLM13 after 7 days by MTT assay; type: functional; conditions: MOLM-13, 168 h; method in brief: as §1
[9] = tested on: HL-60; assay: Growth inhibition of human HL60 after 7 days by MTT assay; type: functional; conditions: HL-60, 168 h; method in brief: as §1
[10] = target: T1, Menin/Histone-lysine N-methyltransferase 2A (Mus musculus) (UniProt O88559+P55200); assay: Inhibition of menin-MLL interaction in MLL-AF9 transformed mouse bone marrow cells assessed as induction of cell differentiation measured as decreased nuclei to cytoplasm ratio at 0.5 uM after 7 days by Cytospin/Wright-Giemsa staining assay
Method in brief: (§2)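 MLL-AF9 transduced mouse bone marrow cells seeded at 3×10^5/mL, treated with compound or 0.25% DMSO at 37 °C, 5% CO2 for 7 days; cytospins stained with Wright–Giemsa and scored for morphology.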

[11] = target: T1, Menin/Histone-lysine N-methyltransferase 2A (Mus musculus); assay: Inhibition of menin-MLL interaction in MLL-AF9 transformed mouse bone marrow cells assessed as induction of cell differentiation measured as multilobed nuclei at 0.5 uM after 7 days by Cytospin/Wright-Giemsa staining assay; method in brief: as §2
[12] = target: T1, Menin/Histone-lysine N-methyltransferase 2A (Mus musculus); assay: Inhibition of menin-MLL interaction in MLL-AF9 transformed mouse bone marrow cells assessed as induction of cell differentiation measured as highly vacuolated cytoplasm at 0.5 uM after 7 days by Cytospin/Wright-Giemsa staining assay; method in brief: as §2
[13] = target: T1, Menin/Histone-lysine N-methyltransferase 2A (Mus musculus); assay: Inhibition of menin-MLL interaction in MLL-AF9 transformed mouse bone marrow cells assessed as induction of cell differentiation measured as upregulation of Itgam expression level at 0.12 to 0.5 uM after 6 days by qRT-PCR analysis
Method in brief: (§3)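 MLL-AF9 transformed murine bone marrow cells treated 6 days, then qRT-PCR. Hoxa9 and Meis1 normalised to β-actin; Itgam normalised to 18S rRNA; each referenced to DMSO-treated cells; mean ± SD, n = 2.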

[14] = target: T1, Menin/Histone-lysine N-methyltransferase 2A (Mus musculus); assay: Inhibition of menin-MLL interaction in MLL-AF9 transformed mouse bone marrow cells assessed as downregulation of Hoxa9 expression level at 100 nM after 6 days by qRT-PCR analysis; method in brief: as §3
[15] = target: T1, Menin/Histone-lysine N-methyltransferase 2A (Mus musculus); assay: Inhibition of menin-MLL interaction in MLL-AF9 transformed mouse bone marrow cells assessed as downregulation of Meis1 expression level at 0.12 to 0.5 uM after 6 days by qRT-PCR analysis; method in brief: as §3
[16] = tested on: MV4-11; assay: Antitumor activity against human MV4-11 cells xenografted in CB17 SCID mouse assessed as tumor growth inhibition at 45 mg/kg, ip qd administered for 2 weeks; type: functional; conditions: MV4-11, ip, 336 h, read-out: TGI
Method in brief: (§4)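 MV4;11 cells in serum-free medium mixed 1:1 with Matrigel; 5×10^6 cells injected subcutaneously into the right flank of female mice aged 4–6 weeks. Dosing began at ~100 mm³ tumours; mice randomised, once-daily ip injections of vehicle or compound for 2 weeks.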

[17] = tested on: Mus musculus; assay: Toxicity in CB17 SCID mouse xenografted with human MV4-11 cells assessed as reduction in body weight at 45 mg/kg, ip qd administered for 2 weeks; type: organism-based; design: scale not given: the % may be the effect or the level left; conditions: in vivo, 336 h; method in brief: as §4
[18] = target: T2, Menin (Homo sapiens, UniProt O00255); assay: Binding affinity to menin (unknown origin)
T2 sequence (O00255 whole entry): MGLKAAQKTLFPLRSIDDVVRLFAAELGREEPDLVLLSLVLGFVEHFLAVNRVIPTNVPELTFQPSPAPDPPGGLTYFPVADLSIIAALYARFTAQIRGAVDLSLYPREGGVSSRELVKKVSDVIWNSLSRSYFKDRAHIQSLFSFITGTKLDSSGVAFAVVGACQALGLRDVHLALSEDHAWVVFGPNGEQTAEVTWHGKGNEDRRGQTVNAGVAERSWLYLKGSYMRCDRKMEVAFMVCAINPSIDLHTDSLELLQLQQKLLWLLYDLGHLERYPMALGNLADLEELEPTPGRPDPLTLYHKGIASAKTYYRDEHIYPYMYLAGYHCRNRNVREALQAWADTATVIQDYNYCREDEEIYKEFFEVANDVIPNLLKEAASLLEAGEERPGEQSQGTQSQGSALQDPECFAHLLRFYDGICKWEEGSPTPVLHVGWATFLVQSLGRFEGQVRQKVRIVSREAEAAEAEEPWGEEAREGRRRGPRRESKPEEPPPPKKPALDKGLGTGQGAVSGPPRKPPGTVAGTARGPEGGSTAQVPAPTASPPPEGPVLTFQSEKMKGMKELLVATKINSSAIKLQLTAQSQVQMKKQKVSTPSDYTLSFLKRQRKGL

[19] = tested on: Plasma; assay: Drug metabolism in C57BL/6 mouse plasma assessed as glucuronidation at 15 mg/kg, iv after 24 hrs by LC-MS/MS analysis; type: ADME, organism-based; conditions: in vivo
Method in brief: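 Female C57BL/6 mice given 15 mg/kg iv in 25% DMSO/25% PEG-400/50% PBS; serial plasma samples analysed by the same LC-MS/MS procedure as the PK work to detect glucuronide conjugates.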

[20] = tested on: Mus musculus; assay: Tmax in C57BL/6 mouse plasma at 30 mg/kg, po after 24 hrs by LC-MS/MS analysis; type: ADME, organism-based; conditions: in vivo
Method in brief: (§5)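 Female C57BL/6 mice dosed iv at 15 mg/kg or orally at 30 mg/kg in 25% DMSO/25% PEG-400/50% PBS (v/v). Serial 50 μL blood samples collected over 24 h (8 h in one experiment), spun to plasma; concentrations by validated LC-MS/MS in positive-ion MRM mode; parameters from noncompartmental analysis.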

[21] = tested on: Mus musculus; assay: Cmax in C57BL/6 mouse plasma at 30 mg/kg, po after 24 hrs by LC-MS/MS analysis; type: ADME, organism-based; design: dose 30 mg/kg, route oral; conditions: in vivo; method in brief: as §5
[22] = tested on: Mus musculus; assay: AUC in C57BL/6 mouse at 15 mg/kg, iv after 24 hrs by LC-MS/MS analysis; type: ADME, organism-based; design: dose 15 mg/kg, time < 24 hr, route intravenous; conditions: in vivo; method in brief: as §5
[23] = tested on: Mus musculus; assay: AUC in C57BL/6 mouse at 30 mg/kg, po after 24 hrs by LC-MS/MS analysis; type: ADME, organism-based; design: time < 24 hr, dose 30 mg/kg, route oral; conditions: in vivo; method in brief: as §5
[24] = tested on: Mus musculus; assay: Half life in C57BL/6 mouse at 15 mg/kg, iv after 24 hrs by LC-MS/MS analysis; type: ADME, organism-based; conditions: in vivo; method in brief: as §5
[25] = Clearance in C57BL/6 mouse at 15 mg/kg, iv after 24 hrs by LC-MS/MS analysis; type: ADME, organism-based; conditions: in vivo; method in brief: as §5
[26] = tested on: Mus musculus; assay: Volume of distribution at steady state in C57BL/6 mouse at 15 mg/kg, iv after 24 hrs by LC-MS/MS analysis; type: ADME, organism-based; conditions: in vivo; method in brief: as §5
[27] = tested on: Mus musculus; assay: Oral bioavailability in C57BL/6 mouse at 30 mg/kg after 24 hrs by LC-MS/MS analysis; type: ADME, organism-based; conditions: in vivo; method in brief: as §5
[28] = tested on: Mus musculus; assay: Oral bioavailability in C57BL/6 mouse at 30 mg/kg after 8 hrs by LC-MS/MS analysis; type: ADME, organism-based; conditions: in vivo; method in brief: as §5
[29] = tested on: Mus musculus; assay: Tmax in C57BL/6 mouse plasma at 30 mg/kg, po after 8 hrs by LC-MS/MS analysis; type: ADME, organism-based; conditions: in vivo; method in brief: as §5
[30] = tested on: Mus musculus; assay: Cmax in C57BL/6 mouse plasma at 30 mg/kg, po after 8 hrs by LC-MS/MS analysis; type: ADME, organism-based; design: dose 30 mg/kg, route oral; conditions: in vivo; method in brief: as §5
[31] = tested on: Mus musculus; assay: AUC in C57BL/6 mouse at 15 mg/kg, iv after 8 hrs by LC-MS/MS analysis; type: ADME, organism-based; design: time < 8 hr, dose 15 mg/kg, route intravenous; conditions: in vivo; method in brief: as §5
[32] = tested on: Mus musculus; assay: AUC in C57BL/6 mouse at 30 mg/kg, po after 8 hrs by LC-MS/MS analysis; type: ADME, organism-based; design: dose 30 mg/kg, time < 8 hr, route oral; conditions: in vivo; method in brief: as §5
[33] = tested on: Mus musculus; assay: Half life in C57BL/6 mouse at 15 mg/kg, iv after 8 hrs by LC-MS/MS analysis; type: ADME, organism-based; conditions: in vivo; method in brief: as §5
[34] = Clearance in C57BL/6 mouse at 15 mg/kg, iv after 8 hrs by LC-MS/MS analysis; type: ADME, organism-based; conditions: in vivo; method in brief: as §5
[35] = tested on: Mus musculus; assay: Volume of distribution at steady state in C57BL/6 mouse at 15 mg/kg, iv after 8 hrs by LC-MS/MS analysis; type: ADME, organism-based; conditions: in vivo; method in brief: as §5

Chain of Menin/Histone-lysine N-methyltransferase MLL (Q03164 1-2718 partner limits assumed, one chain of several): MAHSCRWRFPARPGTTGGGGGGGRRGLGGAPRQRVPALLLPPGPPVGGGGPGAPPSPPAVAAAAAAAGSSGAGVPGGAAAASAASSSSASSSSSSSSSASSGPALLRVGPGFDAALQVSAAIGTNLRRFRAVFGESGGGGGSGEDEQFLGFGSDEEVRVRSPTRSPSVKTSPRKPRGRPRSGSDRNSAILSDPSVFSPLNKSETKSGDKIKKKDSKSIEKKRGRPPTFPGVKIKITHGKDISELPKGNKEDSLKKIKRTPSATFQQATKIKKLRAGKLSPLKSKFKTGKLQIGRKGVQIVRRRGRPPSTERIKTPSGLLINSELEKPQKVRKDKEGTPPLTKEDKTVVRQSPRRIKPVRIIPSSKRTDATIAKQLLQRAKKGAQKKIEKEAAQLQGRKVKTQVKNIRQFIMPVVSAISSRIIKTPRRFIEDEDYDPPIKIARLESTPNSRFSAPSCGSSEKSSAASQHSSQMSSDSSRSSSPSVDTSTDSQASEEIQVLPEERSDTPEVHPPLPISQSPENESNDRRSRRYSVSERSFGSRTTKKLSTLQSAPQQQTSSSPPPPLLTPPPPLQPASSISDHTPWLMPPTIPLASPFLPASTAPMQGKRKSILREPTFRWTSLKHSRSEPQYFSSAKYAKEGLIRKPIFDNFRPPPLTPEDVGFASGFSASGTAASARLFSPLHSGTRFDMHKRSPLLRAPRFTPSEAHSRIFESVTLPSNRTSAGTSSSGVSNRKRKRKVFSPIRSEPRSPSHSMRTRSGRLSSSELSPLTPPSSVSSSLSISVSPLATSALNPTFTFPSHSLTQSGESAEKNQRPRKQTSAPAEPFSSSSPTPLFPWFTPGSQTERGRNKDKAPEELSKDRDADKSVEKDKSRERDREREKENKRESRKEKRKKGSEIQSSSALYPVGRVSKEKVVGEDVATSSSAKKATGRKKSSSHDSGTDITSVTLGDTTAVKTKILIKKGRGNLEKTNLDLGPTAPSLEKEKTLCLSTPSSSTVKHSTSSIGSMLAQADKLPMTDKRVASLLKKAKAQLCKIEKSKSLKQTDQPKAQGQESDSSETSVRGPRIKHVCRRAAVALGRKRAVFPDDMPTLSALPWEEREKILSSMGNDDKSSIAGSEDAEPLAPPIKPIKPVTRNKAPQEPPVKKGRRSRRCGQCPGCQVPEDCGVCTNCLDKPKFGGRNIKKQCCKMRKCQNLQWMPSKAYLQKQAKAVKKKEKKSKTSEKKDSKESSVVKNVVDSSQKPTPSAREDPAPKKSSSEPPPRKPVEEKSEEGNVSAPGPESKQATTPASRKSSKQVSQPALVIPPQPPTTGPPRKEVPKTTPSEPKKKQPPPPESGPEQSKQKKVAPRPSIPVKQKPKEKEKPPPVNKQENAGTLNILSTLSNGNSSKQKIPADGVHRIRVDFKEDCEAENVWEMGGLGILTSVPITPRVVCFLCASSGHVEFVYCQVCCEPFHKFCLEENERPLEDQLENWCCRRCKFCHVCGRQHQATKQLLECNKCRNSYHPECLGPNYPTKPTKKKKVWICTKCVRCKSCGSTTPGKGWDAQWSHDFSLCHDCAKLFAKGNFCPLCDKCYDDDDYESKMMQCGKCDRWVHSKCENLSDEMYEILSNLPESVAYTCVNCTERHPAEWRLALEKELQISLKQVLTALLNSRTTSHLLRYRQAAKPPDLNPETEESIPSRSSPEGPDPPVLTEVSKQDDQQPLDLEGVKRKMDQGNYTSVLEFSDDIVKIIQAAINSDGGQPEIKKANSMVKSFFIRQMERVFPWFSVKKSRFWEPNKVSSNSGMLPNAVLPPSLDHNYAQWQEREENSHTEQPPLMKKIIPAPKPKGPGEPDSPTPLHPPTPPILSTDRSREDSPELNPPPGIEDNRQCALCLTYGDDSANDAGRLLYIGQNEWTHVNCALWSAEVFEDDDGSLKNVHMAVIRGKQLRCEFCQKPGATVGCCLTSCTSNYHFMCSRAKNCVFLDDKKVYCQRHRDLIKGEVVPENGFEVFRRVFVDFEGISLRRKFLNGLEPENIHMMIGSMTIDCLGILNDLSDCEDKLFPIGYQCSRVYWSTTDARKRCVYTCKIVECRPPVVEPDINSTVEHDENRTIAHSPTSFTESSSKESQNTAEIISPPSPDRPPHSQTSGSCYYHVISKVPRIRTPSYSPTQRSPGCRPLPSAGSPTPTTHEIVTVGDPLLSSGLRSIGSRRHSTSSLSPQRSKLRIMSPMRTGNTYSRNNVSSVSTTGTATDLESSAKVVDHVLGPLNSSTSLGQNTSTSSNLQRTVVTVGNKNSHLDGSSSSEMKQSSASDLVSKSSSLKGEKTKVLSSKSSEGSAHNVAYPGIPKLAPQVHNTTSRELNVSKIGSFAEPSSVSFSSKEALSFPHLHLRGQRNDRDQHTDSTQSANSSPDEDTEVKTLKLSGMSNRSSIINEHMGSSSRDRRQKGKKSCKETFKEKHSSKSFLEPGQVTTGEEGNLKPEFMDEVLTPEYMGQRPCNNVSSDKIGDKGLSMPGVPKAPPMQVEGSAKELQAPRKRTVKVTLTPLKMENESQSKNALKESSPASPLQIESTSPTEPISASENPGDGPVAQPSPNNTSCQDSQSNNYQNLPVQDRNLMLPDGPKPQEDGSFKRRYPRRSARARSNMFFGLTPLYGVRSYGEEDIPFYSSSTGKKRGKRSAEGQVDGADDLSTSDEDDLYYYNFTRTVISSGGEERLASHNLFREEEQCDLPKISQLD
Chain of Menin/Histone-lysine N-methyltransferase MLL (Q03164 2719-3969 partner limits assumed, one chain of several): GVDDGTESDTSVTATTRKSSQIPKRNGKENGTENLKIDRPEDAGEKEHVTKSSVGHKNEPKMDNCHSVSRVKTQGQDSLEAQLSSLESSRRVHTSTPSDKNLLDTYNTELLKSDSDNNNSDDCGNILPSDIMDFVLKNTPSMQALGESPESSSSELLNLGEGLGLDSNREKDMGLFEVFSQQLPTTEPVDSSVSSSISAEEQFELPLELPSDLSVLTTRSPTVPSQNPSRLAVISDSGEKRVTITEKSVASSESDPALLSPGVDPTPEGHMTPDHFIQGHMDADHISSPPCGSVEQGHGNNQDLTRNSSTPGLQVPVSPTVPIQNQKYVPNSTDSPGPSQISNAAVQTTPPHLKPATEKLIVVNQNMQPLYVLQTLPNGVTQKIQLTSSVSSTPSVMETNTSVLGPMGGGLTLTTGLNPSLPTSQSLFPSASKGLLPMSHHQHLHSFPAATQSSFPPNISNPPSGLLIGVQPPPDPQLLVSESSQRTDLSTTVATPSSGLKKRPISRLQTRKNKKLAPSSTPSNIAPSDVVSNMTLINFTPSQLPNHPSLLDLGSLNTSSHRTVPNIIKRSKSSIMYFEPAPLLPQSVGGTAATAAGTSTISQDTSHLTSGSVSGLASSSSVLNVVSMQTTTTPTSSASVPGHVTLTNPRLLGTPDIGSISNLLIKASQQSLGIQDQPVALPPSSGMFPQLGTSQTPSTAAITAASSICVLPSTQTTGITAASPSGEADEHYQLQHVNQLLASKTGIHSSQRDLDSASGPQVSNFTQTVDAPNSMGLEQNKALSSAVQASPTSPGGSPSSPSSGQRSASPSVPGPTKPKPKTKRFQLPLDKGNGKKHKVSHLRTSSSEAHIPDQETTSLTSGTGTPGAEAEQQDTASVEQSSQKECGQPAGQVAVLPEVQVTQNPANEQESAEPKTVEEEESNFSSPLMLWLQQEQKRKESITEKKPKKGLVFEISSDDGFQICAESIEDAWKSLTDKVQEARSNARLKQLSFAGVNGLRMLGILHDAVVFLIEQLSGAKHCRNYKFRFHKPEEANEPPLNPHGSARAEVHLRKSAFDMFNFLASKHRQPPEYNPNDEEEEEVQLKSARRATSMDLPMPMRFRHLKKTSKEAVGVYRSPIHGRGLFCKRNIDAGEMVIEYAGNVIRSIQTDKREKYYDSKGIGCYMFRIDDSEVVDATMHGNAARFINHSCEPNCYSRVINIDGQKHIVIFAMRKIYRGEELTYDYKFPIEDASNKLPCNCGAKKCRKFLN

With `N#Cc1cc2cc(CN3CCC(Nc4ncnc5sc(CC(F)(F)F)cc45)CC3)ccc2n1CC(N)=O` the Ratio [1] was over 90, the IC50 [2] was 25 nM and the GI50 [3] was 780 nM. It also gave a GI50 [4] of 25000 nM, a RatioGI50 [5] of 32 and a t1/2 [6] of 0.9 h.
`N#Cc1cc2cc(CN3CCC(Nc4ncnc5sc(CC(F)(F)F)cc45)CC3)c(O)cc2n1Cc1cn[nH]c1` gave a GI50 [7] of 175 nM, a GI50 [8] of 268 nM and a GI50 [9] of over 6000 nM. For the same compound, the inhibition [10] was “Active”, the inhibition [11] was “Active” and the inhibition [12] was “Active”. The inhibition [13] was “Active”, the inhibition [14] was 50% and the inhibition [15] was “Active”. For the same compound, the inhibition in vivo at 45 mg/kg [16] was 80%, the Activity [17] was under 10% and the Kd [18] was 6.5 nM. The Drug metabolism [19] was “metabolite_detected”, the IC50 [2] was 21 nM and the GI50 [3] was 83 nM. It also gave a GI50 [4] of 9000 nM, a RatioGI50 [5] of 108 and a Tmax [20] of 2 h. For the same compound, the Cmax [21] was 4572 ng/mL, the AUC [22] was 17897 ng·h/mL and the AUC [23] was 18090 ng·h/mL. It also gave a t1/2 [24] of 1.6 h, a clearance [25] of 14 mL/min/kg and a Vdss [26] of 2.347 L/kg. The F [27] was 51%.
`COc1cc2c(cc(C#N)n2Cc2cn[nH]c2)c(C)c1CN1CCC(Nc2ncnc3sc(CC(F)(F)F)cc23)CC1` showed an F [28] of 1%, an IC50 [2] of 12 nM and a GI50 [3] of 180 nM. The GI50 [4] was 4200 nM, the RatioGI50 [5] was 23 and the t1/2 [6] was 0.917 h. The Tmax [29] was 2 h, the Cmax [30] was 101 ng/mL and the AUC [31] was 16235 ng·h/mL. The AUC [32] was 383 ng·h/mL, the t1/2 [33] was 1.4 h and the clearance [34] was 15 mL/min/kg. It also gave a Vdss [35] of 1.837 L/kg.
